Experimental data as given in ChEMBL document CHEMBL1134398, “Synthesis, structure-activity relationships, and pharmacokinetic profiles of nonpeptidic difluoromethylene ketones as novel inhibitors of human chymase” (J Med Chem, 2001).
Calls of active or inactive are those of the source. No cut-off for these calls is given here.

Columns and labels:
Chymase = molecular target: T1, Chymase (Homo sapiens, UniProt P23946); experiment: In vitro inhibitory activity was determined against human heart chymase
T1 sequence (P23946 whole entry): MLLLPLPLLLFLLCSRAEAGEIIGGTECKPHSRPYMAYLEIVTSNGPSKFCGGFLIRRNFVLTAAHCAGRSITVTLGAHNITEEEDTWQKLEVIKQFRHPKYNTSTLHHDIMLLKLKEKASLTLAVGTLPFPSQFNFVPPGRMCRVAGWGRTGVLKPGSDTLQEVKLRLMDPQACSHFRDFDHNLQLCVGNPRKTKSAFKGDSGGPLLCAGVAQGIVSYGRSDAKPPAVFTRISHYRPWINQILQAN

[1] = (§1) Steady state volume of distribution was determined; assay type: ADME, organism-based, Canis lupus familiaris; details: dog, in vivo; read-out: Vdss
In short: (§2)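 Male Sprague–Dawley rats (204–222 g) and male beagles (11.4–12.5 kg), n=3 each, fasted 18 h before and 4 h after dosing. Plasma sampled up to 24 h, quantified by LC–MS/MS with internal standard. AUC 0–infinity.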

[2] = as §1; assay type: ADME, organism-based; details: rat, in vivo; read-out: Vdss; in short: as §2
[3] = Pharmacokinetic parameter AUC after intravenous administration to dogs; assay type: ADME, organism-based, Canis lupus familiaris; details: dog, in vivo; in short: as §2
[4] = Pharmacokinetic parameter AUC after oral administration to dogs; assay type: ADME, organism-based, Canis lupus familiaris; details: dog, in vivo
In short: (§3)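 10 mg/kg by gavage to fasted male rats (suspension 10 mg/mL, 0.5% HPMC) or male beagles (solution 2.5 mg/mL, DMSO–PEG-400–1 M HCl–saline 2:38:10:50), n=3. Plasma sampled up to 24 h, assayed by LC–MS/MS. Cmax and Tmax taken from measured values. BA = (AUCpo×dose iv)/(AUCiv×dose po)×100, using 1 mg/kg iv.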

[5] = Plasma administration to rats; assay type: ADME, organism-based; details: rat; in short: as §2
[6] = Bioavailability administered orally at a dose of 10 mg/kg to dogs; assay type: ADME, organism-based, Canis lupus familiaris; details: dog, in vivo, po, read-out: BA; in short: as §3
[7] = Time to reach Cmax after oral administration to dogs; assay type: ADME, organism-based, Canis lupus familiaris; details: dog, in vivo; in short: as §3
[8] = Maximum plasma concentration after oral administration to rats; assay type: ADME, organism-based; design: route oral; details: rat; in short: as §3
[9] = Time to reach Cmax after oral administration to rats; assay type: ADME, organism-based; details: rat, in vivo; in short: as §3
[10] = Half life was evaluated after intravenous administration to dogs; assay type: ADME, organism-based, Canis lupus familiaris; details: dog, in vivo; in short: as §2
[11] = Plasma administration to dogs; assay type: ADME, organism-based, Canis lupus familiaris; details: dog; in short: as §2
[12] = Pharmacokinetic parameter AUC after intravenous administration to rats; assay type: ADME, organism-based; details: rat, in vivo; in short: as §2
[13] = Pharmacokinetic parameter AUC after oral administration to rats; assay type: ADME, organism-based; details: rat, in vivo; in short: as §3
[14] = Bioavailability administered orally at a dose of 10 mg/kg to rats; assay type: ADME, organism-based; details: rat, in vivo, po, read-out: BA; in short: as §3
[15] = Maximum plasma concentration after oral administration to dogs at a dose of 10 mg/kg; assay type: ADME, organism-based, Canis lupus familiaris; design: dose 10 mg/kg, route oral; details: dog; in short: as §3
[16] = molecular target: Angiotensin-converting enzyme (Homo sapiens) (UniProt P12821); experiment: Inhibitory activity against human angiotensin I converting enzyme (10 uM); No inhibition
Angiotensin-converting enzyme (Homo sapiens), sequence (P12821 whole entry): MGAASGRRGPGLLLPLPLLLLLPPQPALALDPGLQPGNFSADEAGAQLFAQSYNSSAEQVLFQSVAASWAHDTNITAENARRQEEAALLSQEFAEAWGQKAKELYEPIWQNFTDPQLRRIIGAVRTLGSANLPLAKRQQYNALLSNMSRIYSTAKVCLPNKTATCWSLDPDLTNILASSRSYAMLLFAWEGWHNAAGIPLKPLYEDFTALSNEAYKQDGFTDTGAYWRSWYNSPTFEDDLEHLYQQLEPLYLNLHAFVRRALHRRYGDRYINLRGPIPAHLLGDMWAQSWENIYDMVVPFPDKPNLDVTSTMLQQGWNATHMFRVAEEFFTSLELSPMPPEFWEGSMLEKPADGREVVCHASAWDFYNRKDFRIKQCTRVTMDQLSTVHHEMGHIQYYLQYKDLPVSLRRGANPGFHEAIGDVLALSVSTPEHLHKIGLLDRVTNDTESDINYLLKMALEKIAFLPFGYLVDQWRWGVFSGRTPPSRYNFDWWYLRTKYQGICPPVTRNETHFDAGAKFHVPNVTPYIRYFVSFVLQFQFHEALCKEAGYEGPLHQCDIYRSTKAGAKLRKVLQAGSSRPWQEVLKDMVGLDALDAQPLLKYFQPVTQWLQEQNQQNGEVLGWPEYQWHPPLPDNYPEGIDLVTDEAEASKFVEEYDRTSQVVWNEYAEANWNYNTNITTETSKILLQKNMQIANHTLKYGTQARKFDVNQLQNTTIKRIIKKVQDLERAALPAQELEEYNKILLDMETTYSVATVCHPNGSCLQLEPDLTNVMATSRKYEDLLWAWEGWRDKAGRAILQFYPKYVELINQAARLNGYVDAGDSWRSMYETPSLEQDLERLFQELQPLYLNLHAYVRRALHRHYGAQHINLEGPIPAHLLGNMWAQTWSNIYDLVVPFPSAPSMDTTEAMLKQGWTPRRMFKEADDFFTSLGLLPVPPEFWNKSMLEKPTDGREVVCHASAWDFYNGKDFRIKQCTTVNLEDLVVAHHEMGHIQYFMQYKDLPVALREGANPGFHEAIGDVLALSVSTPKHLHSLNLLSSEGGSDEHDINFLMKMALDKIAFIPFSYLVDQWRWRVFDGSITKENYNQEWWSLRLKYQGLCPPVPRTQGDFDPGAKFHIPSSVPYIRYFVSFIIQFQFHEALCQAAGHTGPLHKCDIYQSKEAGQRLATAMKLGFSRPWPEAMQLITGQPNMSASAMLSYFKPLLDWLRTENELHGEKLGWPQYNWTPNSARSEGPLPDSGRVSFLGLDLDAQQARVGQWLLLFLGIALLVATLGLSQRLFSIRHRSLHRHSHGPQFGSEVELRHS

[17] = molecular target: T2, Neutrophil elastase (Homo sapiens) (UniProt P08246); experiment: Inhibitory activity against human leukocyte elastase (10 uM); No inhibition
T2 sequence (whole entry): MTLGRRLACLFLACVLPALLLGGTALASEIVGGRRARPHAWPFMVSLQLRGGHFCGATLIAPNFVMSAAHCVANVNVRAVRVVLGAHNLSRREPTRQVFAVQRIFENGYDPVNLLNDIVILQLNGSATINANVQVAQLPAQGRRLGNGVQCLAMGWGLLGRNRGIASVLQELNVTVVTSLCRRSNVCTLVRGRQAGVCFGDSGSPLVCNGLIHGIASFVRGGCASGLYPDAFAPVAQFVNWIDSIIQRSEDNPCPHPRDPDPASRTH

Cathepsin G = molecular target: T3, Cathepsin G (Homo sapiens, UniProt P08311); experiment: Inhibitory activity against human cathepsin G
T3 sequence (P08311 whole entry): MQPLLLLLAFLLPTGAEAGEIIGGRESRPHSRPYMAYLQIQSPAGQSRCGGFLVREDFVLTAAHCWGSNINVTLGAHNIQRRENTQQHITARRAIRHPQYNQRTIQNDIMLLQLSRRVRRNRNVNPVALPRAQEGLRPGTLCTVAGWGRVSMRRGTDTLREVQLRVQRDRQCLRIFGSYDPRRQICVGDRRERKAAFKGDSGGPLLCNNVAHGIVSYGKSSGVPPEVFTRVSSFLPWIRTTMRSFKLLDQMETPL
In short: (§4)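 Chymotrypsin-type assay: purified enzyme hydrolyzes succinyl-Ala-Ala-Pro-Phe-p-nitroanilide, with p-nitroaniline release followed at 405 nm. Ki derived, as means ± SEM of three independent experiments. Human heart chymase was a purified preparation.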

Mast cell protease 9 = molecular target: T4, Mast cell protease 9 (Mus musculus, UniProt O35164); experiment: Inhibitory activity against mouse peritoneal chymase; in short: as §4
T4 sequence (O35164 whole entry): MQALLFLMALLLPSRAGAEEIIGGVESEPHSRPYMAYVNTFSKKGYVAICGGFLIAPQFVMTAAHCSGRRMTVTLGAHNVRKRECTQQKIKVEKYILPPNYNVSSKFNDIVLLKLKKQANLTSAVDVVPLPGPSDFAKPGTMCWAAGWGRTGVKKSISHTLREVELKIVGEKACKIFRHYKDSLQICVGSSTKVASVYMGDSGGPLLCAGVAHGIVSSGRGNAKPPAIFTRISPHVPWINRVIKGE

[18] = molecular target: Prothrombin (Homo sapiens) (UniProt P00734); experiment: Inhibitory activity against human plasma thrombin (10 uM); No inhibition; assay type: cell-free
[19] = Half life was evaluated after intravenous administration to rats; assay type: ADME, organism-based; details: rat, in vivo; in short: as §2
[20] = The selectivity was determined for chymotrypsin to that of chymase

## Cc1cccc(-c2ncc(N)c(=O)n2CC(=O)NC(Cc2ccccc2)C(=O)C(F)(F)C(=O)N(C)C)c1 (stereo unspecified)
Chymase
  Ki: 489 nM

## CNC(=O)C(F)(F)C(=O)C(Cc1ccccc1)NC(=O)Cn1c(-c2cccc(C)c2)ncc(N)c1=O (stereo unspecified)
Chymase
  Ki: 90.7 nM

## Nc1cnc(-c2cccc(Cl)c2)n(CC(=O)NC(Cc2ccccc2)C(=O)C(F)(F)C(=O)NCc2ccccc2)c1=O (stereo unspecified)
[1]
  Vd: 0.257 L/kg
[2]
  Vd: 0.369 L/kg
[3]
  AUC: 5720 ng·h/mL
[4]
  AUC: 18500 ng·h/mL
[5]
  clearance: 2.28 mL/min/kg
[6]
  bioavailability: 32%
[7]
  Tmax: 0.7 h
[8]
  Cmax: 1520 ng/mL
[9]
  Tmax: 1.3 h
[10]
  half-life: 1.4 h
[11]
  clearance: 3.25 mL/min/kg
[12]
  AUC: 7330 ng·h/mL
[13]
  AUC: 12100 ng·h/mL
[14]
  bioavailability: 17%
[15]
  Cmax: 7320 ng/mL
[16]
  NI: inactive
[17]
  NI: inactive
Cathepsin G
  Ki: 1390 nM
Mast cell protease 9
  Ki: 1260 nM
[18]
  NI: inactive
[19]
  half-life: 2.1 h

## CCN(CC)C(=O)CCNC(=O)C(F)(F)C(=O)C(Cc1ccccc1)NC(=O)Cn1c(-c2cccc(C)c2)ncc(N)c1=O (stereo unspecified)
Chymase
  Ki: 33.7 nM

## Nc1cnc(-c2cccnc2)n(CC(=O)NC(Cc2ccccc2)C(=O)C(F)(F)C(=O)NCc2ccccc2)c1=O (stereo unspecified)
Chymase
  Ki: 74.3 nM

## Nc1cnc(-c2ccncc2)n(CC(=O)NC(Cc2ccccc2)C(=O)C(F)(F)C(=O)NCc2ccccc2)c1=O (stereo unspecified)
Chymase
  Ki: 84.7 nM

## Cc1cccc(-c2ncc(N)c(=O)n2CC(=O)NC(Cc2ccccc2)C(=O)C(F)(F)F)c1 (stereo unspecified)
Chymase
  Ki: 50.6 nM

## Cc1cccc(-c2ncc(N)c(=O)n2CC(=O)NC(Cc2ccccc2)C(=O)C(F)(F)C(=O)NCC(=O)O)c1 (stereo unspecified)
Chymase
  Ki: 16.9 nM

## CCNC(=O)CNC(=O)C(F)(F)C(=O)C(Cc1ccccc1)NC(=O)Cn1c(-c2cccc(C)c2)ncc(N)c1=O (stereo unspecified)
Chymase
  Ki: 7.71 nM

## Cc1cccc(-c2ncc(N)c(=O)n2CC(=O)NC(Cc2ccccc2)C(=O)C(F)(F)C(=O)NCCC(=O)O)c1 (stereo unspecified)
Chymase
  Ki: 23 nM
[20]
  Selectivity: 62.2

## COC(=O)CNC(=O)C(F)(F)C(=O)C(Cc1ccccc1)NC(=O)Cn1c(-c2cccc(C)c2)ncc(N)c1=O (stereo unspecified)
Chymase
  Ki: 10.2 nM

## CCCCCNC(=O)C(F)(F)C(=O)C(Cc1ccccc1)NC(=O)Cn1c(-c2cccc(C)c2)ncc(N)c1=O (stereo unspecified)
Chymase
  Ki: 18.5 nM

## Nc1cnc(-c2ccccc2)n(CC(=O)NC(Cc2ccccc2)C(=O)C(F)(F)C(=O)NCc2ccccc2)c1=O (stereo unspecified)
Chymase
  Ki: 32.5 nM

## Cc1cccc(-c2ncc(N)c(=O)n2CC(=O)NC(Cc2ccccc2)C(=O)C(F)(F)C(=O)Nc2ccc(C(=O)O)cc2)c1 (stereo unspecified)
Chymase
  Ki: 16.6 nM

## CCN(CC)C(=O)CNC(=O)C(F)(F)C(=O)C(Cc1ccccc1)NC(=O)Cn1c(-c2cccc(C)c2)ncc(N)c1=O (stereo unspecified)
Chymase
  Ki: 9.32 nM

## Cc1cccc(-c2ncc(N)c(=O)n2CC(=O)NC(Cc2ccccc2)C(=O)C(F)(F)C(=O)NCC(N)=O)c1 (stereo unspecified)
Chymase
  Ki: 12 nM
[20]
  Selectivity: 120

## Nc1cnc(-c2ccc(F)cc2)n(CC(=O)NC(Cc2ccccc2)C(=O)C(F)(F)C(=O)NCc2ccccc2)c1=O (stereo unspecified)
Chymase
  Ki: 440 nM
[20]
  Selectivity: 7.45

## Cc1cccc(-c2ncc(N)c(=O)n2CC(=O)NC(Cc2ccccc2)C(=O)C(F)(F)C(=O)NCC(=O)N2CCCCCC2)c1 (stereo unspecified)
Chymase
  Ki: 3.56 nM

## CCOC(=O)C(F)(F)C(=O)C(Cc1ccccc1)NC(=O)Cn1c(-c2cccc(C)c2)ncc(N)c1=O (stereo unspecified)
Chymase
  Ki: > 10000 nM

## Nc1cnc(-c2cccc(F)c2)n(CC(=O)NC(Cc2ccccc2)C(=O)C(F)(F)C(=O)NCc2ccccc2)c1=O (stereo unspecified)
Chymase
  Ki: 15.7 nM

## Cc1cccc(-c2ncc(N)c(=O)n2CC(=O)NC(Cc2ccccc2)C(=O)C(F)(F)C(=O)NCc2ccccc2)c1 (stereo unspecified)
Chymase
  Ki: 16.9 nM
[20]
  Selectivity: 114

## COc1cccc(-c2ncc(N)c(=O)n2CC(=O)NC(Cc2ccccc2)C(=O)C(F)(F)C(=O)NCc2ccccc2)c1 (stereo unspecified)
Chymase
  Ki: 13.8 nM

## Cc1cccc(-c2ncc(N)c(=O)n2CC(=O)NC(Cc2ccccc2)C(=O)C(F)(F)C(=O)NCC(=O)N2CCCCC2)c1 (stereo unspecified)
Chymase
  Ki: 10.2 nM

## Cc1cccc(-c2ncc(N)c(=O)n2CC(=O)NC(Cc2ccccc2)C(=O)C(F)(F)C(N)=O)c1 (stereo unspecified)
Chymase
  Ki: 13.3 nM

## Cc1cccc(-c2ncc(N)c(=O)n2CC(=O)NC(Cc2ccccc2)C(=O)C(F)(F)C(=O)O)c1 (stereo unspecified)
Chymase
  Ki: > 10000 nM

## Cc1cccc(-c2ncc(N)c(=O)n2CC(=O)NC(Cc2ccccc2)C(=O)C(F)(F)C(=O)Nc2cccc(C(=O)O)c2)c1 (stereo unspecified)
Chymase
  Ki: 9.7 nM

## Cc1cccc(-c2ncc(N)c(=O)n2CC(=O)NC(Cc2ccccc2)C(=O)C(F)(F)C(=O)NCc2cccnc2)c1 (stereo unspecified)
Chymase
  Ki: 28.9 nM
